Measurements from different studies.
pIC50: −log10 of the molar value.
Cell line: CCRF-CEM
Observed: cell growth or viability

Cc1ccc(C=C2SC(=O)N(CC(=O)Nc3ccc(Cl)cc3C(F)(F)F)C2=O)cc1 gave a pIC50 of 4.50 (MTT; 48 h).
CCOC(=O)c1cc(CCc2ccc(OC)cc2)sc1N gave a pIC50 of 5.72 (48 h).
For CC[C@]1(O)C[C@@H]2CN(CCc3c([nH]c4ccccc34)[C@@](C(=O)OC)(c3cc4c(cc3OC)N(C)[C@H]3[C@@](O)(C(=O)OC)[C@H](OC(C)=O)[C@]5(CC)C=CCN6CC[C@]43[C@@H]65)C2)C1, the pIC50 was 8.70 (MTT; 72 h).
The pIC50 of COc1ccc(OC)c(CCc2cc(C#N)c(N)s2)c1 is reported as 7.46 (48 h).
For O=C1C(=Cc2ccccc2)CN(C(=O)C(=O)N2CC(=Cc3ccccc3)C(=O)C(=Cc3ccccc3)C2)CC1=Cc1ccccc1, the pIC50 was 6.12 (72 h).
COc1cccc(C(=O)c2cc3c(-c4ccccc4)c(OC)ccc3o2)c1 gave a pIC50 of 5.27 (72 h).
O=C1C(=Cc2ccccc2)CN(C(=O)CCCC(=O)N2CC(=Cc3ccccc3)C(=O)C(=Cc3ccccc3)C2)CC1=Cc1ccccc1 has a pIC50 of 5.69 (72 h).
With CC[C@]1(O)C[C@H]2CN(CCc3c([nH]c4ccccc34)[C@@](C(=O)OC)(c3cc4c(cc3OC)N(C=O)[C@H]3[C@@](O)(C(=O)OC)[C@H](OC(C)=O)[C@]5(CC)C=CCN6CC[C@]43[C@@H]65)C2)C1 the pIC50 was 7.98 (fluorescence; 72 h).
COc1ccccc1C(=O)c1cc2c(-c3ccccc3)c(O)ccc2o1 gave a pIC50 of 4.72 (72 h).
COc1ccccc1CCc1cc(C#N)c(N)s1 gave a pIC50 of 5.17 (48 h).
The pIC50 of CCc1ccc(CCOc2ccc(CC3SC(=O)NC3=O)cc2)nc1 (centres unmarked) is reported as 4.75 (MTT; 48 h).
The pIC50 of CCOC(=O)c1cc(CCc2cc(OC)ccc2OC)sc1N is reported as 6.40 (48 h).
O=C(CN1C(=O)SC(=Cc2ccccc2)C1=O)Nc1ccc(Cl)cc1C(F)(F)F gave a pIC50 of 4.32 (MTT; 48 h).
For COC(=O)c1c(N)sc(CCc2cc(OC)ccc2OC)c1C, the pIC50 was 4.52 (48 h).
For O=C1NC(=NCc2cccs2)S/C1=C\c1ccc2ncccc2c1, the pIC50 was 5.60.
For COC(=O)c1cc(CCc2ccccc2OC)sc1N, the pIC50 was 5.92 (48 h).
COc1ccc(C(=O)c2cc3c(-c4ccccc4)c(OC)ccc3o2)cc1 has a pIC50 of 5.82 (72 h).
O=C1C(=Cc2ccccc2)CN(C(=O)CCC(=O)N2CC(=Cc3ccccc3)C(=O)C(=Cc3ccccc3)C2)CC1=Cc1ccccc1 gave a pIC50 of 5.92 (72 h).
For COc1cc(OC)cc(C(=O)c2cc3c(-c4ccccc4)c(O)ccc3o2)c1, the pIC50 was 5.02 (72 h).
For Cc1ccc(C=C2SC(=O)N(CC(=O)Nc3ccc(F)cc3F)C2=O)cc1C, the pIC50 was 4.50 (MTT; 48 h).
The pIC50 of O=C1C(=Cc2ccccc2)CN(C(=O)C=CC(=O)N2CC(=Cc3ccccc3)C(=O)C(=Cc3ccccc3)C2)CC1=Cc1ccccc1 is reported as 5.11 (72 h).
COc1ccc(CCc2cc(C#N)c(N)s2)cc1 gave a pIC50 of 5.14 (48 h).
COc1ccc2oc(C(=O)c3ccccc3)cc2c1-c1ccccc1 gave a pIC50 of under 4.30 (72 h).
